One assay concerns the target Histone deacetylase 1 (Homo sapiens, UniProt Q13547). The assay can be described thus: Inhibition of recombinant human HDAC1 enzyme using flurogenic Ac-LeuGlyLys (Ac)-AMC as substrate after 15 to 30 mins.
Assay [1] deals with T1, Polyamine deacetylase HDAC10 (Homo sapiens) (UniProt Q969S8).
T1 sequence (whole entry): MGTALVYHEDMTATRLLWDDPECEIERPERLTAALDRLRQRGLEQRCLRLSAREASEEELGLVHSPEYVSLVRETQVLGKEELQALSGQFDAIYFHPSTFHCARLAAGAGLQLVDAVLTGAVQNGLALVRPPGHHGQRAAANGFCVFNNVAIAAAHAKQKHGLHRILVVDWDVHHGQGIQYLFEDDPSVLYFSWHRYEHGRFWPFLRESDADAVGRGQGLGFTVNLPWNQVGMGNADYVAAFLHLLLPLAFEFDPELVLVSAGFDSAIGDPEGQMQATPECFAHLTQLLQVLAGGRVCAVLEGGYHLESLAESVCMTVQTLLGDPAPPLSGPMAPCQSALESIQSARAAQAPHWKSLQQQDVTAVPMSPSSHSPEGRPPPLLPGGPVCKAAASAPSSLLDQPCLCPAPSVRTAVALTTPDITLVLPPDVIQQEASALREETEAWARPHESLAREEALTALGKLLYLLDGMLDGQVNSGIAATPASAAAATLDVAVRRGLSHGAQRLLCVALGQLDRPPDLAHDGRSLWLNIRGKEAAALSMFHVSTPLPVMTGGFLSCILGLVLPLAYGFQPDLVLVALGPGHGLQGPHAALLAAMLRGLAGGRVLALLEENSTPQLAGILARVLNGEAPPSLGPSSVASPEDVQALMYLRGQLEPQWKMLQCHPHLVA
The assay can be described thus: Inhibition of recombinant human HDAC10 enzyme using tetrapeptide Ac-ArgThr-Lys(Ac)Lys(Ac)-AMC as substrate at 50 uM after 15 to 30 mins. Summed up:
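Recombinant human HDAC10 (500 ng/well) was screened at 50 μM compound, with 100 μM of the Lys(Ac)-Lys(Ac)-AMC tetrapeptide substrate, in Tris-HCl pH 8.0 buffer with NaCl, KCl, MgCl2 and 0.5 mg/mL BSA. Plates were incubated 30 min at 37 °C, then developed with trypsin (0.4 mg/mL) for 15–30 min at room temperature and read at ex 360/em 460 nm. There were at least two assays in duplicate.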

Assay [2] has as its target T2, Protein deacetylase HDAC6 (Homo sapiens) (UniProt Q9UBN7).
T2 sequence (whole entry): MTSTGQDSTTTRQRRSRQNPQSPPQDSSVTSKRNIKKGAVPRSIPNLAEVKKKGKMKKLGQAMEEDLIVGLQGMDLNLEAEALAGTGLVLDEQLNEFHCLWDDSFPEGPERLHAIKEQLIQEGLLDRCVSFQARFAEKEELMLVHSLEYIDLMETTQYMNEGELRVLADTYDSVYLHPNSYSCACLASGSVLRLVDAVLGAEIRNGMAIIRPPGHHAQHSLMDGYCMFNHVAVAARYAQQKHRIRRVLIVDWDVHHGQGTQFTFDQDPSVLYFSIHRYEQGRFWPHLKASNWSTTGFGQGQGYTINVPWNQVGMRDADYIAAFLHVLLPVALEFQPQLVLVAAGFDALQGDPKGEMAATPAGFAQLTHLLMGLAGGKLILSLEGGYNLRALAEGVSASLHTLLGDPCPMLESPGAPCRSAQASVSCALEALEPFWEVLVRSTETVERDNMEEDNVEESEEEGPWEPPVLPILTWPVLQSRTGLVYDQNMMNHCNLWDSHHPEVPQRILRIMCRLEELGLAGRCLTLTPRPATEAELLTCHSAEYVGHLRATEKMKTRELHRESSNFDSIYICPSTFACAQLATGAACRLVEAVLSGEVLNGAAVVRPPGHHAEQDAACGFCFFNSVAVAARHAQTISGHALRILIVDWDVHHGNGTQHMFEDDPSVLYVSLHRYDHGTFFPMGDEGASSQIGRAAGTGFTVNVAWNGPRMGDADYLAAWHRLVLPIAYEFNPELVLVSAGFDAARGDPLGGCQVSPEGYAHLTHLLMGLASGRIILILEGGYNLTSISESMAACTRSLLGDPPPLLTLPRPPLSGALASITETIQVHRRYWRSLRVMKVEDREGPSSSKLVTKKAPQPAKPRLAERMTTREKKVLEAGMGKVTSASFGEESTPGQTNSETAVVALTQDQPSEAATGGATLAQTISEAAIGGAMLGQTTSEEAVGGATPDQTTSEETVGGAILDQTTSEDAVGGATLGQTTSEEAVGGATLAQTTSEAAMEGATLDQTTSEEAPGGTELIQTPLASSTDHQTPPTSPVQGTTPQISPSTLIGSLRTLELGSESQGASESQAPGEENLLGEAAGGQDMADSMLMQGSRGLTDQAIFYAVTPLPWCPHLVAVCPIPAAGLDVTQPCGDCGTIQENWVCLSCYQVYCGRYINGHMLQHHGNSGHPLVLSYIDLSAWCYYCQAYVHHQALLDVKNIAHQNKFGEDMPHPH
The assay can be described thus: Inhibition of recombinant human HDAC6 enzyme using flurogenic Ac-LeuGlyLys (Ac)-AMC as substrate at 50 uM after 15 to 30 mins. Summed up:
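The single-point screen used HDAC6 at 60 ng/well, 50 μM compound and 80 μM Ac-Leu-Gly-Lys(Ac)-AMC in pH 8.0 Tris buffer with 0.5 mg/mL BSA, incubated 30 min at 37 °C. Trypsin (0.4 mg/mL) was added for 15–30 min at room temperature, and fluorescence was read at 360/460 nm. Each result came from two or more assays run in duplicate.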

The next assay has as its target T3, Histone deacetylase 11 (Homo sapiens, UniProt Q96DB2).
T3 sequence (Q96DB2 whole entry): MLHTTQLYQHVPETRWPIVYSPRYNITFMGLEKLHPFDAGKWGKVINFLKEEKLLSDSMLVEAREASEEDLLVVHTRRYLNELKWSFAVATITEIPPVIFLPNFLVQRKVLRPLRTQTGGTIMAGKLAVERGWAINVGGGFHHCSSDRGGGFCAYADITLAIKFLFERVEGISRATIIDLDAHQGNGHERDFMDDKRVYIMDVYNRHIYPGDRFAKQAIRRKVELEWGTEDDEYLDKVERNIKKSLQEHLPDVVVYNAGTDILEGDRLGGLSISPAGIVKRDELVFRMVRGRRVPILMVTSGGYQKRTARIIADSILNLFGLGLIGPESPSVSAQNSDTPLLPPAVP
The assay can be described thus: Inhibition of recombinant human HDAC11 enzyme using Ac-LeuGlyLys(Ac)-AMC as substrate after 15 to 30 mins.

The next assay concerns the target T4, Histone deacetylase 8 (Homo sapiens, UniProt Q9BY41).
T4 sequence (Q9BY41 whole entry): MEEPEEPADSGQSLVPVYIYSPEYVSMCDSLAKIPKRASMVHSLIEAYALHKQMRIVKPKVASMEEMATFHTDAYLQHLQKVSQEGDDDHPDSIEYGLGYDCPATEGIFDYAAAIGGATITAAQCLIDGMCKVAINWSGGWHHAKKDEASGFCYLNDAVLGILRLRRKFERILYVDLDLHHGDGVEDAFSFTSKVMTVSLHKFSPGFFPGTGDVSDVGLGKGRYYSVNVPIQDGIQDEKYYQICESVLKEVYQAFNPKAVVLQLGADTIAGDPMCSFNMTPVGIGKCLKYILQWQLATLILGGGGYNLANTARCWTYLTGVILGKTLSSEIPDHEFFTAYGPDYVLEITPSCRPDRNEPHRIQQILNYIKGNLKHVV
The assay can be described thus: Inhibition of recombinant human HDAC8 enzyme using Ac-LeuGlyLys (tfa)-AMC as substrate after 15 to 30 mins.

Assay [3] has as its target Histone deacetylase 3/NCoR1 (Homo sapiens, UniProt O15379). The assay can be described thus: Inhibition of GST-tagged recombinant human HDAC3/NcoR1 enzyme using flurogenic Ac-LeuGlyLys (Ac)-AMC as substrate after 15 to 30 mins. It is filed as protein-complex assay.
A further assay deals with Histone deacetylase 2 (Homo sapiens, UniProt Q92769). Put plainly: Inhibition of recombinant human HDAC2 enzyme using flurogenic Ac-LeuGlyLys (Ac)-AMC as substrate after 15 to 30 mins.
For assay [4], the target named is T5, Histone deacetylase 8 (Homo sapiens) (UniProt Q9BY41).
T5 sequence (whole entry): T4 sequence (Q9BY41 whole entry)
The assay can be described thus: Inhibition of recombinant human HDAC8 enzyme using Ac-LeuGlyLys (tfa)-AMC as substrate at 50 uM after 15 to 30 mins. In outline: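 HDAC8 (5 ng/well) was incubated 30 min at 37 °C with 50 μM compound and 400 μM trifluoroacetylated substrate Ac-Leu-Gly-Lys(Tfa)-AMC in Tris-HCl pH 8.0 buffer with NaCl, KCl, MgCl2 and BSA. Trypsin (0.4 mg/mL) development ran 15–30 min at room temperature, with a 360/460 nm read-out. There were at least two separate duplicate assays.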

Assay [5] concerns the target T6, Polyamine deacetylase HDAC10 (Homo sapiens, UniProt Q969S8).
T6 sequence (Q969S8 whole entry): T1 sequence (whole entry)
Put plainly: Inhibition of recombinant human HDAC10 enzyme using tetrapeptide Ac-ArgThr-Lys(Ac)Lys(Ac)-AMC as substrate after 15 to 30 mins.

Assay [6] addresses T7, Protein deacetylase HDAC6 (Homo sapiens, UniProt Q9UBN7).
T7 sequence (Q9UBN7 whole entry): T2 sequence (whole entry)
The assay can be described thus: Inhibition of recombinant human HDAC6 enzyme using flurogenic Ac-LeuGlyLys (Ac)-AMC as substrate after 15 to 30 mins.

Assay [7] deals with T8, Histone deacetylase 11 (Homo sapiens) (UniProt Q96DB2).
T8 sequence (whole entry): T3 sequence (Q96DB2 whole entry)
Put plainly: Inhibition of recombinant human HDAC11 enzyme using Ac-LeuGlyLys(Ac)-AMC as substrate at 50 uM after 15 to 30 mins. In outline:
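HDAC11 (500 ng/well) was tested at a single 50 μM peptide concentration with 80 μM Ac-Leu-Gly-Lys(Ac)-AMC in Tris-HCl pH 8.0 buffer containing BSA, for 30 min at 37 °C. Trypsin development (0.4 mg/mL, 15–30 min, room temperature) released AMC, read at ex 360/em 460 nm. […] There were at least two assays in duplicate.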

In assay [8] the target is Histone deacetylase 3/NCoR1 (Homo sapiens) (UniProt O15379+O75376). Conditions: 50 uM.

Structures are written as SMILES.

Histone deacetylase 3/NCoR1, sequence (O15379 whole entry): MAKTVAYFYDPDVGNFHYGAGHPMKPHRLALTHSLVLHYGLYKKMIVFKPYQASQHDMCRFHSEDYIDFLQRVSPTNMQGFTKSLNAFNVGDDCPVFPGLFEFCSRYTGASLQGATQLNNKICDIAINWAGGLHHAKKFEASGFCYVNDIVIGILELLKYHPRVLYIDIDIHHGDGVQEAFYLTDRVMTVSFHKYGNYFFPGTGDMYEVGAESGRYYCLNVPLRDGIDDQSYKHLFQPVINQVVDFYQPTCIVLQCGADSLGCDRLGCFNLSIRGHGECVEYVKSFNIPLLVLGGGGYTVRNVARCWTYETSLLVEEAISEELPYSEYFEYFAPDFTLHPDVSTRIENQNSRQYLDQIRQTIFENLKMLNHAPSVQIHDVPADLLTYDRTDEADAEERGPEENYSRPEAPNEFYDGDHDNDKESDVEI
Histone deacetylase 3/NCoR1, sequence (O75376 whole entry, further chain): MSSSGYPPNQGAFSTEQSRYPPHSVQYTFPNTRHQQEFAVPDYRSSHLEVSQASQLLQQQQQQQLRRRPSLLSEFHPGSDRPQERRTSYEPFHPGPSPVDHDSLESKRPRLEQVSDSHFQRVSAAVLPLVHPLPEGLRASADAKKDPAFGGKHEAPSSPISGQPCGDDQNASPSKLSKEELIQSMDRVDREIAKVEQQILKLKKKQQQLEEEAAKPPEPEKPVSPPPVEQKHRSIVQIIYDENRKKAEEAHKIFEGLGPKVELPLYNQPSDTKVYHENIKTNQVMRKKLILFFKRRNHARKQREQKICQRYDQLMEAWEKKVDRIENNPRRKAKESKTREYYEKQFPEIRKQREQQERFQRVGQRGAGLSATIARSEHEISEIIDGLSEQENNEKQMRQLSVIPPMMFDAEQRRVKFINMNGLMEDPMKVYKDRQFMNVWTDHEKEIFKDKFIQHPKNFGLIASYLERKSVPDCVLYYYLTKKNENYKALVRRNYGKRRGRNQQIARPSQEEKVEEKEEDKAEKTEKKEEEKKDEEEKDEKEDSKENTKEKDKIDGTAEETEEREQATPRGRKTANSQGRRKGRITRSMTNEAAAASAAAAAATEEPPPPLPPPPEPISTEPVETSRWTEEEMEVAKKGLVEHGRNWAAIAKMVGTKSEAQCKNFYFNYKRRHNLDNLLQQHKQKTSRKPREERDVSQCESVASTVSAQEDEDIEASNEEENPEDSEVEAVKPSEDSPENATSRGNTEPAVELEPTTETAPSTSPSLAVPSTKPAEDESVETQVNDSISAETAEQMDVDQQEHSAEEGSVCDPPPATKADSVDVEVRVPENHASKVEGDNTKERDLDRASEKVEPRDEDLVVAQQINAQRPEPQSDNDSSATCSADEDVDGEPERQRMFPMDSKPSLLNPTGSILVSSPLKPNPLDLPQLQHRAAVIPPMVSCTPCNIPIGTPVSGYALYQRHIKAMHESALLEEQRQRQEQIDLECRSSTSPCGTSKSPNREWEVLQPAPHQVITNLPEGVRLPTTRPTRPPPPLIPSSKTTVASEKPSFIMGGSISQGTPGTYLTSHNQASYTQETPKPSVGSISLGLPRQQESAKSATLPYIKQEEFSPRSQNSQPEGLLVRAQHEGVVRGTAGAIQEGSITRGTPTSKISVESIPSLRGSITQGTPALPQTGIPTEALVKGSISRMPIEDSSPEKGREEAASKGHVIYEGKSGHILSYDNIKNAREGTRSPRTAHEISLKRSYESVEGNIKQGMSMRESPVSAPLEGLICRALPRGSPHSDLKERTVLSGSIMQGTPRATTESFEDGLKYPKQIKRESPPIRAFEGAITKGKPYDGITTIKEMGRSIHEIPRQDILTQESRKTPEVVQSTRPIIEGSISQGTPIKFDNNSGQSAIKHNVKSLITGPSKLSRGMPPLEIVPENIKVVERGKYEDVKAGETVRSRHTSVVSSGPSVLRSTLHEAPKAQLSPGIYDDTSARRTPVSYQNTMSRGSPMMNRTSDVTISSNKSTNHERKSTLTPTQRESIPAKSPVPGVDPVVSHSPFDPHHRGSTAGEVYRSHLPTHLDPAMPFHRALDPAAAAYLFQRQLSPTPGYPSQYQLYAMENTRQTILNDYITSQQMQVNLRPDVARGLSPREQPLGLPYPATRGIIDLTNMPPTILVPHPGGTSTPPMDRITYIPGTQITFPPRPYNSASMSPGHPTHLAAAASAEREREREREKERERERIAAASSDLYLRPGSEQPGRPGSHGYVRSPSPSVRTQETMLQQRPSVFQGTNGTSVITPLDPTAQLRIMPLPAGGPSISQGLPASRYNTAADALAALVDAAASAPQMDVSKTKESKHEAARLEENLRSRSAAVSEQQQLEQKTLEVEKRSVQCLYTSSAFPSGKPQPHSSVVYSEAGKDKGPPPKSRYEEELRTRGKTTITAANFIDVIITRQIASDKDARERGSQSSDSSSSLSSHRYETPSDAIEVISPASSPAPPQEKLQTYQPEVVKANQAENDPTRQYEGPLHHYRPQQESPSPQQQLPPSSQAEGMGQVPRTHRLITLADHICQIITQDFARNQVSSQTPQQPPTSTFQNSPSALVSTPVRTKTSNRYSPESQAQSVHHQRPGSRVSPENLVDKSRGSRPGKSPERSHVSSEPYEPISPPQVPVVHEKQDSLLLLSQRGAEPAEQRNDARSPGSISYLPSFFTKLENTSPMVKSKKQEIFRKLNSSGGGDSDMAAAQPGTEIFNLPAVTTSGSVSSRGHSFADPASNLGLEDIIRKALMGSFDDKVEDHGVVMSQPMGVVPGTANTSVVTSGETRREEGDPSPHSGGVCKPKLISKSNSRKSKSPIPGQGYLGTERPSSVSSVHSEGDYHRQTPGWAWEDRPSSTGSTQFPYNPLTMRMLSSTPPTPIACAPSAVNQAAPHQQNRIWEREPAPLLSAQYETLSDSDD
Histone deacetylase 2, sequence (Q92769 whole entry): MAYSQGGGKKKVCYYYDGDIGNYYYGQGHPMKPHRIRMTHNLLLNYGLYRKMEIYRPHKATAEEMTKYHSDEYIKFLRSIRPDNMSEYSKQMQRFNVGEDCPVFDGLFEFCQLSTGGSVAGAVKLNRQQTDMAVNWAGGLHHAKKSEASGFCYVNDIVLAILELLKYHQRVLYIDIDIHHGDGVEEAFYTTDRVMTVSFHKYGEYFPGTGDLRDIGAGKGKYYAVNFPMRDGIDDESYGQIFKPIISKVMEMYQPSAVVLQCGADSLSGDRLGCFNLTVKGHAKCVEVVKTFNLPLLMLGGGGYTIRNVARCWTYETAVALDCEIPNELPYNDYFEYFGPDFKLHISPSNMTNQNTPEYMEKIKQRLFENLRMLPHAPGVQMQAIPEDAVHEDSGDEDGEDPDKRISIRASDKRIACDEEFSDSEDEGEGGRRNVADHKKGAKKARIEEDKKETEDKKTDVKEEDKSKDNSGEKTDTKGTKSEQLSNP
Histone deacetylase 1, sequence (Q13547 whole entry): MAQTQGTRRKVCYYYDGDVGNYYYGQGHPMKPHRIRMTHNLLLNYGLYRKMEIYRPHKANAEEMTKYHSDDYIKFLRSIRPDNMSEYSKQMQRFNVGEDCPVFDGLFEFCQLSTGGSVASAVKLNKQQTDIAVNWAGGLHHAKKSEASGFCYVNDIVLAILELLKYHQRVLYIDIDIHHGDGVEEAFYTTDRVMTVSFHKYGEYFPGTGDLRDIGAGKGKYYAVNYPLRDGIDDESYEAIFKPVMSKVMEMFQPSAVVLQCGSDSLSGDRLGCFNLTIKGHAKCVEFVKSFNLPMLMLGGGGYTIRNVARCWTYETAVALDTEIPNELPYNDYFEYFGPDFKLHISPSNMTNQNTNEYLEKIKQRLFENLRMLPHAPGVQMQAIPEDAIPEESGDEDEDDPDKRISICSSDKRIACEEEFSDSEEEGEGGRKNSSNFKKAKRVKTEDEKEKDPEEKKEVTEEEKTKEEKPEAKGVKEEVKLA

On to `C/C=C1\NC(=O)[C@H]2CSSCC/C=C/[C@H](CC(=O)N[C@H](C(C)C)C(=O)N2)OC(=O)[C@H](C(C)C)NC1=O` [ROMIDEPSIN], for which, on Histone deacetylase 1, the inhibition constant (Ki) was 0.002 nM.
Take `CC(C)[C@H]1NC(=O)[C@@H](C)[C@@H](C/C=C\CCC(N)=O)NC(=O)[C@@H](Cc2ccccc2)NC(=O)[C@@H](C)NC1=O` [AZUMAMIDE A]: the inhibition in assay [1] and in assay [2] was less than 50% throughout. Further, the Ki at Histone deacetylase 11 is more than 5 µM; at Histone deacetylase 8 it was more than 5 µM; in assay [3] it was 3.2 µM; on Histone deacetylase 2, more than 5 µM; at Histone deacetylase 1, more than 5000 nM.
For `C[C@@H]1C(=O)N[C@H](C)C(=O)N[C@H](C)C(=O)N[C@H](Cc2ccccc2)C(=O)N[C@@H]1C/C=C\CCC(N)=O` [AZUMAMIDE D], the inhibition in [1], in assay [2] and in [4] was less than 50% each time. Further, the Ki on Histone deacetylase 11 was more than 5 µM; in assay [3], 3.7 µM; on Histone deacetylase 2 it was more than 5 µM; on Histone deacetylase 1 it was more than 5000 nM.
In the case of `CC(C)[C@H]1NC(=O)[C@@H](C)[C@@H](C/C=C\CCC(=O)O)NC(=O)[C@@H](Cc2ccccc2)NC(=O)[C@@H](C)NC1=O` [AZUMAMIDE E], the Ki on Histone deacetylase 11 was 0.06 µM; in [5], 0.02 µM; in assay [6], more than 5 µM; at Histone deacetylase 8 it was 4.4 µM; in [3], 0.025 µM.
Turning to `CC(C)[C@H]1NC(=O)[C@@H](C)[C@@H](C/C=C\CCC(=O)O)NC(=O)[C@@H](Cc2ccc(O)cc2)NC(=O)[C@@H](C)NC1=O` [AZUMAMIDE C], the Ki is 0.035 µM at Histone deacetylase 11; 0.01 µM in assay [5]; 2 µM in assay [6]; more than 5 µM on Histone deacetylase 8; 0.014 µM in assay [3]; 0.04 µM on Histone deacetylase 2. Further, the inhibition constant (Ki) on Histone deacetylase 1 was 32 nM.
Take `CC(C)[C@H]1NC(=O)[C@@H](C)[C@H](C/C=C\CCC(=O)O)NC(=O)[C@@H](Cc2ccccc2)NC(=O)[C@@H](C)NC1=O`: the inhibition in assay [1], in [7], in assay [2], in [4] and in assay [8] was less than 50% each time.
Consider `CC(C)[C@H]1NC(=O)[C@@H](C)[C@@H](C/C=C\CCC(N)=O)NC(=O)[C@@H](Cc2ccc(O)cc2)NC(=O)[C@@H](C)NC1=O` [AZUMAMIDE B], for which the inhibition in assay [1], in assay [2] and in [4] was less than 50% throughout. The Ki on Histone deacetylase 11 is more than 5 µM; in assay [3], 3 µM; on Histone deacetylase 2, 3 µM; on Histone deacetylase 1, 5000 nM.
For `CC(C)[C@H]1NC(=O)[C@H](C)[C@@H](C/C=C\CCC(=O)O)NC(=O)[C@@H](Cc2ccccc2)NC(=O)[C@@H](C)NC1=O`, the inhibition in [1], in assay [7], in assay [2], in assay [4] and in assay [8] was less than 50% in each case.

The values above are taken from ChEMBL document CHEMBL2417416, “Total synthesis and full histone deacetylase inhibitory profiling of Azumamides A-E as well as β²- epi-Azumamide E and β³-epi-Azumamide E” (J Med Chem, 2013).
